Test results published in ChEMBL document CHEMBL1138269, “Antimicrobial lexitropsins containing amide, amidine, and alkene linking groups” (J Med Chem, 2007).
Converted amounts (≈) assume the structure as drawn.

Columns and labels:
Assay type in all cases: functional
Staphylococcus aureus = test: Antibacterial activity against methicillin-sensitive Staphylococcus aureus NCTC 6571
In short: (§1)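 Broth microdilution in Mueller-Hinton broth. Samples were dissolved in sterile water to 200 µg mL-1 as the working solution and doubling dilutions were made across rows. Plates were incubated at 37 °C and inspected visually, with resazurin added as growth indicator. MIC reported in µg mL-1.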

Enterococcus faecalis = test: Antibacterial activity against Streptococcus faecalis NCTC 775; in short: as §1
[1] = tested on: Mycolicibacterium fortuitum; test: Antibacterial activity against Mycobacterium fortuitum NCTC 10394; in short: as §1
Aspergillus niger = test: Antifungal activity against Aspergillus niger IMI 149007
In short: (§2)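 Antifungal microdilution in Sabouraud broth. Test sample at 200 µg mL-1 working solution in sterile water was serially doubled down successive rows. Incubation was at 25 °C, followed by visual growth check and addition of resazurin indicator. Read-out is MIC in µg mL-1.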

Candida albicans = test: Antifungal activity against Candida albicans NCPF 3179; in short: as §2
[2] = Staphylococcus aureus, NCTC 6571, read-out: MIC
[3] = Enterococcus faecalis, NCTC 775, read-out: MIC
[4] = Candida albicans, read-out: MIC

| SMILES | MIC (Staphylococcus aureus; [2]) [µg/mL] | MIC (Enterococcus faecalis; [3]) [µg/mL] | MIC [1] [µg/mL] | MIC (Aspergillus niger) [µg/mL] | MIC (Candida albicans; [4]) [µg/mL] | MIC (Staphylococcus aureus) [µg/mL] | MIC (Enterococcus faecalis) [µg/mL] | MIC (Candida albicans) [µg/mL] |
| --- | --- | --- | --- | --- | --- | --- | --- | --- |
| CC(C)c1sc(NC(=O)c2cc(NC(=O)c3cc(NC(=O)c4cc5ccccc5cn4)cn3C)cn2C)nc1C(=O)NCCN1CCOCC1 | > 50 | > 50 | > 50 | > 50 | > 50 | – | – | – |
| COc1cccc(C(=O)Nc2ccc(C(=O)Nc3cc(C(=O)Nc4cc(C(=O)NCCN5CCOCC5)n(C)c4)n(C)c3)cc2)c1 | > 50 | > 50 | > 50 | > 50 | > 50 | – | – | – |
| COc1cccc(C(=N)Nc2cc(C(=O)Nc3cc(C(=O)Nc4cn(CCCN(C)C)cn4)n(C)c3)n(C)c2)c1 | > 50 | > 50 | > 50 | > 50 | > 50 | – | – | – |
| CC(C)CCc1sc(NC(=O)c2cc(NC(=O)c3ccc(/C=C/c4ccc5ccccc5c4)cc3)cn2C)nc1C(=O)NCCN1CCOCC1 | > 50 | > 50 | > 50 | > 50 | > 50 | – | – | – |
| CN(C)CCCn1cnc(NC(=O)c2cc(NC(=O)c3cc(NC=O)cn3C)cn2C)c1 | > 50 | > 50 | > 50 | > 50 | > 50 | – | – | – |
| COc1cccc(C(=N)Nc2cc(C(=O)Nc3cc(C(=O)Nc4cc(C(=O)NCCN5CCOCC5)n(C)c4)n(C)c3)n(C)c2)c1 | > 50 | > 50 | > 50 | > 50 | > 50 | – | – | – |
| CN(C)CCCNC(=O)c1cc(NC(=O)c2cc(NC(=O)c3cc(/C=C/c4ccc5ccccc5n4)cn3C)cn2C)cn1C | > 50 | > 50 | > 50 | 50 (≈ 82.4 µM) | 25 (≈ 41.2 µM) | – | – | – |
| CC(C)CCc1sc(NC(=O)c2cc(NC(=O)c3ccc(/C=C/c4cnc5ccccc5c4)cc3)cn2C)nc1C(=O)NCCN1CCOCC1 | > 50 | > 50 | > 50 | > 50 | 50 (≈ 70.8 µM) | – | – | – |
| COc1cccc(C(=O)Nc2cc(C(=O)Nc3cc(C(=O)Nc4cn(CCCN(C)C)cn4)n(C)c3)n(C)c2)c1 | > 50 | > 50 | > 50 | > 50 | > 50 | – | – | – |
| Cn1cc(NC(=O)c2cc(NC(=O)c3ccc(/C=C/c4nc5ccccc5o4)cc3)cn2C)cc1C(=O)NCCN1CCOCC1 (stereo in doubt; 72) | – | – | – | – | – | 3 (≈ 4.83 µM) | 3 (≈ 4.83 µM) | 50 (≈ 80.4 µM) |
| CC(C)CCc1sc(NC(=O)c2cc(NC(=O)c3ccc(/C=C/c4cc5ccccc5nc4Cl)cc3)cn2C)nc1C(=O)NCCN1CCOCC1 | > 50 | > 50 | > 50 | > 50 | > 50 | – | – | – |
| CC(C)CCc1sc(NC(=O)c2cc(NC(=O)c3ccc(/C=C/c4ccc5ccccc5n4)cc3)cn2C)nc1C(=O)NCCN1CCOCC1 | > 50 | > 50 | > 50 | > 50 | > 50 | – | – | – |
| Cn1cc(NC(=O)c2cc(NC(=O)c3ccc(NC(=O)c4cnc5ccccc5c4)cc3)cn2C)cc1C(=O)NCCN1CCOCC1 | > 50 | > 50 | > 50 | > 50 | > 50 | – | – | – |
| CN(C)CCCn1cnc(NC(=O)c2cc(NC(=O)c3cc(NC(=O)c4cc5ccccc5cn4)cn3C)cn2C)c1 | > 50 | > 50 | > 50 | > 50 | > 50 | – | – | – |

The next lines start with results.

| MIC (Staphylococcus aureus; [2]) [µg/mL] | MIC (Enterococcus faecalis; [3]) [µg/mL] | MIC [1] [µg/mL] | MIC (Aspergillus niger) [µg/mL] | MIC (Candida albicans; [4]) [µg/mL] | SMILES | MIC (Staphylococcus aureus) [µg/mL] | MIC (Enterococcus faecalis) [µg/mL] | MIC (Candida albicans) [µg/mL] |
| --- | --- | --- | --- | --- | --- | --- | --- | --- |
| 5 (≈ 9.21 µM) | 10 (≈ 18.4 µM) | 19 (≈ 35 µM) | 76 (≈ 140 µM) | 76 (≈ 140 µM) | CC(C)c1sc(NC(=O)c2cc(NC(=O)c3cc(NC=O)cn3C)cn2C)nc1C(=O)NCCCN(C)C | – | – | – |
| 50 (≈ 87.5 µM) | > 50 | > 50 | 50 (≈ 87.5 µM) | > 50 | CN(C)CCCNC(=O)c1cc(NC(=O)c2cc(NC(=O)c3cc(NC(=N)c4ccccc4)cn3C)cn2C)cn1C | – | – | – |
| 25 (≈ 39.2 µM) | 25 (≈ 39.2 µM) | > 50 | > 50 | > 50 | Cn1cc(NC(=O)c2cc(NC(=O)c3ccc(/C=C/c4nc5ccccc5s4)cc3)cn2C)cc1C(=O)NCCN1CCOCC1 | – | – | – |
| 25 (≈ 39.6 µM) | > 50 | > 50 | > 50 | > 50 | Cn1cc(NC(=O)c2cc(NC(=O)c3ccc(/C=C/c4ccc5ccccc5c4)cc3)cn2C)cc1C(=O)NCCN1CCOCC1 | – | – | – |
| 13 (≈ 25.5 µM) | 50 (≈ 98.1 µM) | > 50 | 50 (≈ 98.1 µM) | > 50 | CC(=N)Nc1cc(C(=O)Nc2cc(C(=O)Nc3cc(C(=O)NCCCN(C)C)n(C)c3)n(C)c2)n(C)c1 | – | – | – |
| > 50 | > 50 | > 50 | > 50 | > 50 | COc1ccc(C(=O)Nc2cc(C(=O)Nc3cc(C(=O)Nc4cn(CCCN(C)C)cn4)n(C)c3)n(C)c2)cc1 | – | – | – |
| 50 (≈ 83.4 µM) | > 50 | > 50 | > 50 | > 50 | CC(C)n1cc(NC(=O)c2cc(NC(=N)c3ccccc3)cn2C)cc1C(=O)Nc1cc(C(=O)NCCCN(C)C)n(C)c1 | – | – | – |
| 50 (≈ 74.6 µM) | 50 (≈ 74.6 µM) | 50 (≈ 74.6 µM) | > 50 | 50 (≈ 74.6 µM) | CC(C)c1sc(NC(=O)c2cc(NC(=O)c3cc(NC(=O)c4cc5ccccc5cn4)cn3C)cn2C)nc1C(=O)NCCCN(C)C | – | – | – |
| 50 (≈ 90 µM) | 50 (≈ 90 µM) | > 50 | 50 (≈ 90 µM) | > 50 | CC(=N)Nc1cc(C(=O)Nc2cc(C(=O)Nc3nc(C(=O)NCCCN(C)C)c(C(C)C)s3)n(C)c2)n(C)c1 | – | – | – |
| 13 (≈ 20.5 µM) | 13 (≈ 20.5 µM) | > 50 | > 50 | > 50 | COc1cccc(C(=O)Nc2nc(C(=O)Nc3cc(C(=O)Nc4cc(C(=O)NCCC(=N)N)n(C)c4)n(C)c3)c(C(C)C)s2)c1 | – | – | – |
| 25 (≈ 41.5 µM) | > 50 | > 50 | 25 (≈ 41.5 µM) | > 50 | COc1cccc(C(=N)Nc2cc(C(=O)Nc3cc(C(=O)Nc4cc(C(=O)NCCCN(C)C)n(C)c4)n(C)c3)n(C)c2)c1 | – | – | – |
| 13 (≈ 20.1 µM) | 50 (≈ 77.2 µM) | > 50 | 50 (≈ 77.2 µM) | > 50 | COc1cccc(C(=N)Nc2cc(C(=O)Nc3cc(C(=O)Nc4nc(C(=O)NCCCN(C)C)c(C(C)C)s4)n(C)c3)n(C)c2)c1 | – | – | – |
| 25 (≈ 42.9 µM) | 25 (≈ 42.9 µM) | > 50 | > 50 | > 50 | COc1cccc(/C=C/c2cccc(C(=O)Nc3cc(C(=O)Nc4cc(C(=O)NCCCN(C)C)n(C)c4)n(C)c3)c2)c1 | – | – | – |
| 3 (≈ 4.44 µM) | 13 (≈ 19.2 µM) | > 50 | > 50 | > 50 | COc1cccc(C(=N)Nc2cc(C(=O)Nc3cc(C(=O)Nc4nc(C(=O)NCCCN(C)C)c(CCC(C)C)s4)n(C)c3)n(C)c2)c1 | – | – | – |
| 50 (≈ 79.1 µM) | > 50 | > 50 | > 50 | > 50 | Cn1cc(NC(=O)c2cc(NC(=O)c3ccc(/C=C/c4ccc5ccccc5n4)cc3)cn2C)cc1C(=O)NCCN1CCOCC1 | – | – | – |
| 6 (≈ 8.95 µM) | 50 (≈ 74.6 µM) | > 50 | 50 (≈ 74.6 µM) | > 50 | CC(C)n1cc(NC(=O)c2cc(NC(=O)c3ccc(Cl)c(Cl)n3)cn2C)cc1C(=O)Nc1cc(C(=O)NCCCN(C)C)n(C)c1 | – | – | – |
| 13 (≈ 24.2 µM) | 50 (≈ 93 µM) | > 50 | 50 (≈ 93 µM) | > 50 | CC(=N)Nc1cc(C(=O)Nc2cc(C(=O)Nc3cc(C(=O)NCCCN(C)C)n(C)c3)n(C(C)C)c2)n(C)c1 | – | – | – |
